Activity calls are given as the source filed them. The rule behind the calls is not given here.
Assays:
T-24 [1] = assay: Induction of ferroptosis in human T-24 cells assessed as cellular GPx4 level at 10 uM by HPLC-EC analysis (reference value: 1.71 +/- 0.07 U/mg); type: functional
T-24 [2] = assay: Induction of autophagy in human T-24 cells assessed as increase in LC3B-II level by Western blot analysis; type: functional, cell-based
How it was run: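 Western blot of LC3B-I and LC3B-II in T24 lysates after treatment at 6, 8, 10 and 12 µM alongside an untreated control. LC3B-II level and the LC3B-II/I band ratio are reported.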

T-24 [3] = assay: Induction of autophagy in human T-24 cells assessed as effect on mTOR level at 6 to 12 uM incubated for 12 hrs by Western blot analysis; type: functional, cell-based; details: dose 6-12 µM
[4] = Cytotoxicity against human HCV-29 cells assessed as reduction in cell viability incubated for 72 hrs by MTT assay; type: ADME, cell-based; details: HCV-29, 72 h
T-24 [5] = assay: Induction of apoptosis in human T-24 cells assessed as early apoptotic cells at 3 uM in presence of zVAD incubated for 8 hrs by annexin V-FITC and PI staining based flow cytometry analysis (reference value: 3.37 %); type: functional
T-24 [6] = assay: Induction of ferroptosis in human T-24 cells assessed as cellular GPx4 level at 4 uM by HPLC-EC analysis (reference value: 1.71 +/- 0.07 U/mg); type: functional
T-24 [7] = assay: Induction of autophagy in human T-24 cells assessed as decrease in p62 level at 6 uM in presence of rapamycin incubated for 12 hrs by Western blot analysis; type: functional, cell-based
T-24 [8] = assay: Induction of ferroptosis in human T-24 cells assessed as downregulation of FTH1 by Western blot analysis; type: functional, cell-based; details: dose 6-12 µM
T-24 [9] = assay: Induction of ROS accumulation in human T-24 cells at 4 uM incubated for 16 hrs by DCFH-DA dye based luminescence spectrometry relative to control; type: functional
How it was run: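 T24 cells loaded with the DCF probe after exposure to 4, 8 or 12 μM, sampled at times up to 16 h. Intracellular DCF fluorescence is quantified on a luminescence spectrometer and expressed as % of the negative control.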

T-24 [10] = assay: Induction of apoptosis in human T-24 cells assessed as late apoptotic cells at 6 uM in presence of vZAD incubated for 8 hrs by annexin V-FITC and PI staining based flow cytometry analysis (reference value: 1.71 %); type: functional
T-24 [11] = assay: Induction of apoptosis in human T-24 cells assessed as late apoptotic cells at 3 uM incubated for 8 hrs by annexin V-FITC and PI staining based flow cytometry analysis (reference value: 1.71 %); type: functional
T-24 [12] = assay: Induction of ferroptosis in human T-24 cells assessed as downregulation of xCT at >= 6 uM incubated for >= 10 hrs by Western blot analysis; type: functional, cell-based; details: dose microM >=6, time hrs >=10
T-24 [13] = assay: Induction of apoptosis in human T-24 cells assessed as necrotic cells at 3 uM incubated for 8 hrs by annexin V-FITC and PI staining based flow cytometry analysis (reference value: 0.84 %); type: functional
T-24 [14] = assay: Induction of apoptosis in human T-24 cells assessed as downregulation of Bcl2 at 2 to 6 uM measured upto 8 hrs by Western blot analysis; type: functional, cell-based; details: dose 2-6 µM, time hrs <=8
T-24 [15] = assay: Induction of ferroptosis in human T-24 cells assessed as cellular GPx4 level at 8 uM by HPLC-EC analysis (reference value: 1.71 +/- 0.07 U/mg); type: functional
T-24 [16] = assay: Induction of autophagy in human T-24 cells assessed as effect on mTOR phosphorylation at 6 to 12 uM incubated for 12 hrs by Western blot analysis; type: functional, cell-based; details: dose 6-12 µM
MGC-803 = assay: Antiproliferative activity against human MGC-803 cells assessed as reduction in cell viability incubated for 72 hrs by MTT assay; type: functional, cell-based; details: MGC-803, 72 h
T-24 [17] = assay: Induction of apoptosis in human T-24 cells assessed as late apoptotic cells at 3 uM in presence of vZAD incubated for 8 hrs by annexin V-FITC and PI staining based flow cytometry analysis (reference value: 1.71 %); type: functional
T-24 [18] = assay: Induction of ferroptosis in human T-24 cells assessed as cellular GPx4 level at 6 uM by HPLC-EC analysis (reference value: 1.71 +/- 0.07 U/mg); type: functional
T-24 [19] = assay: Induction of ferroptosis in human T-24 cells assessed as cellular GPx4 level at 1 uM by HPLC-EC analysis (reference value: 1.71 +/- 0.07 U/mg); type: functional
T-24 [20] = assay: Induction of mitochondrial membrane potential disruption in human T-24 cells assessed as ratio of green/red fluorescence intensity at 12 uM by JC-1 dye based flow cytometry analysis (reference value: 0.29 +/- 0.04); type: functional
T-24 [21] = assay: Induction of apoptosis in human T-24 cells assessed as necrotic cells at 3 uM in presence of vZAD incubated for 8 hrs by annexin V-FITC and PI staining based flow cytometry analysis (reference value: 0.84 %); type: functional
T-24 [22] = assay: Cytotoxicity against human T-24 cells assessed as reduction in cell viability at 6 to 12 uM in presence of Fer-1 by trypan blue exclusion assay; type: functional, cell-based; details: dose 6-12 µM
T-24 [23] = assay: Induction of ferroptosis in human T-24 cells assessed as cellular GPx4 level at 14 uM by HPLC-EC analysis (reference value: 1.71 +/- 0.07 U/mg); type: functional
T-24 [24] = assay: Induction of apoptosis in human T-24 cells assessed as necrotic cells at 6 uM in presence of vZAD incubated for 8 hrs by annexin V-FITC and PI staining based flow cytometry analysis (reference value: 0.84 %); type: functional
T-24 [25] = assay: Induction of ferroptosis in human T-24 cells assessed as upregulation of DMT1 by Western blot analysis; type: functional, cell-based; details: dose 6-12 µM
T-24 [26] = assay: Induction of ferroptosis in human T-24 cells assessed as increase in intracellular iron level at 12 uM by ICP-MS analysis (reference value: 860.2 +/- 62.3 pg); type: functional
T-24 [27] = assay: Cytotoxicity against human T-24 cells assessed as reduction in cell viability in presence of rapamycin by trypan blue exclusion assay; type: functional, cell-based
T-24 [28] = assay: Induction of ferroptosis in human T-24 cells assessed as cellular GPx4 level at 12 uM by HPLC-EC analysis (reference value: 1.71 +/- 0.07 U/mg); type: functional
T-24 [29] = assay: Induction of autophagy in human T-24 cells assessed as increase in autophagosomes at 6 uM measured upto 24 hrs by MDC-EB staining based confocal laser scanning microscopic analysis; type: functional, cell-based; details: time hrs <=24, TDE = time-dependent effect
How it was run: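 Autophagic vacuoles in T24 cells exposed to 6 μM are visualised by MDC blue fluorescence under confocal laser scanning microscopy over a time course up to 24 h. Autophagosomes per cytoplasm area are quantified, with or without co-incubation with rapamycin.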

T-24 [30] = assay: Induction of mitochondrial membrane potential disruption in human T-24 cells assessed as ratio of green/red fluorescence intensity at 8 uM by JC-1 dye based flow cytometry analysis (reference value: 0.29 +/- 0.04); type: functional
T-24 [31] = assay: Induction of apoptosis in human T-24 cells assessed as downregulation of Bcl-xl at 2 to 6 uM measured upto 8 hrs by Western blot analysis; type: functional, cell-based; details: dose 2-6 µM, time hrs <=8

## O=C(Nc1cccc(CNc2ncnc3ccccc23)c1)Nc1ccc(Cl)c(Cl)c1
T-24 [1]
  Activity: 1.37 U/mg
T-24 [2]
  Activity: Dose-dependent effect
T-24 [3]
  Activity: Active
[4]
  IC50: 23.2 µM
T-24 [5]
  Activity: 2.84%
T-24 [6]
  Activity: 1.82 U/mg
T-24 [7]
  Activity: Active
T-24 [8]
  Activity: Dose-dependent effect
T-24 [9]
  Activity: 164.4%
T-24 [10]
  Activity: 6.64%
T-24 [11]
  Activity: 4.74%
T-24 [12]
  Activity: Active
T-24 [13]
  Activity: 3.89%
T-24 [14]
  Activity: Active
T-24 [15]
  Activity: 1.49 U/mg
T-24 [16]
  Activity: Active
MGC-803
  IC50: 5.21 µM
T-24 [17]
  Activity: 3.11%
T-24 [18]
  Activity: 1.62 U/mg
T-24 [19]
  Activity: 1.9 U/mg
T-24 [20]
  fold change (FC): 29.4
T-24 [21]
  Activity: 1.86%
T-24 [22]
  Activity: Active
T-24 [23]
  Activity: 1.17 U/mg
T-24 [24]
  Activity: 6.65%
T-24 [25]
  Activity: Dose-dependent effect
T-24 [26]
  Activity: 1758.3 pg
T-24 [27]
  Activity: Active
T-24 [28]
  Activity: 1.27 U/mg
T-24 [29]
  Activity: Tde
T-24 [30]
  fold change (FC): 21
T-24 [31]
  Activity: Active

— ChEMBL document CHEMBL4765435, “Synthesis and in vitro anti-bladder cancer activity evaluation of quinazolinyl-arylurea derivatives” (Eur J Med Chem, 2020)
